According to ChEMBL document CHEMBL1150214, “Isolation, synthesis, and structure-activity relationships of bioactive benzoquinones from Miconia lepidota from the Suriname rainforest” (J Nat Prod, 2001):
Converted amounts (≈) assume the structure as drawn.

Assays:
[1] = system: Saccharomyces cerevisiae; test: Antifungal activity against Saccharomyces cerevisiae 7 assessed as concentration required to generate kill-zone of 12 mm in diameter; type: functional
Method in brief: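 Mutant S. cerevisiae Sc-7 on an agar-based gel, incubated […] with samples. Kill-zone diameters measured; IC12 (µg/mL) is the concentration giving a 12 mm zone. Standard deviations come from three separate experiments.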

[2] = system: Saccharomyces cerevisiae; test: Antifungal activity against Saccharomyces cerevisiae 1138 assessed as concentration required to generate kill-zone of 12 mm in diameter after 48 hrs; type: functional
Method in brief: (§1)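 Mutant S. cerevisiae strains on an agar-based gel, incubated 48 h with samples. Inhibition zones measured; IC12 (µg/mL) is the concentration producing a 12 mm diameter kill zone. Values with standard deviations come from three separate experiments.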

[3] = system: Saccharomyces cerevisiae; test: Antifungal activity against Saccharomyces cerevisiae 1140 assessed as concentration required to generate kill-zone of 12 mm in diameter after 48 hrs; type: functional; method in brief: as §1
[4] = system: Saccharomyces cerevisiae; test: Antifungal activity against Saccharomyces cerevisiae 1353 assessed as concentration required to generate kill-zone of 12 mm in diameter after 48 hrs
[5] = system: M109; test: Cytotoxicity against mouse M109 cells; type: functional, cell-based
Method in brief: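 In vitro antitumor cytotoxicity in murine Madison Lung Carcinoma (M109) cells, run at Bristol-Myers Squibb; value given as IC50 in µg/mL.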

[6] = system: A2780; test: Cytotoxicity against human A2780 cells; type: functional, cell-based

Row | Compound | Activity [1] [µg/mL] | Activity [2] [µg/mL] | Activity [3] [µg/mL] | Activity [4] [µg/mL] | IC50 [5] [µg/mL] | IC50 [6] [µg/mL]
1 | CCCCCCCCCCCCCCCCCCCC1=CC(=O)C=C(OC)C1=O | >2000 | >2000 | >2000 | >2000 | – | –
2 | CCCCCC1=CC(=O)C=C(OC)C1=O [Primin] | 48 | 240 | 170 | 285 | 10 (≈ 48 µM) | 2.9 (≈ 13.9 µM)
3 | COC1=CC(=O)C=C(Cc2ccccc2)C1=O | 180 | 460 | 420 | 590 | – | –
4 | CCCCC(O)C1=CC(=O)C=C(OC)C1=O (centres undefined) | 438 | 536 | 430 | 577 | – | –
5 | CCC1=CC(=O)C=C(OC)C1=O | 220 | 200 | 140 | 233 | – | –
6 | CCCCC1=CC(=O)C=C(OC)C1=O | 80 | 220 | 150 | 210 | – | 3.2 (≈ 16.5 µM)
7 | NYSTATIN | – | 14 | 13 | – | – | –
8 | COC1=CC(=O)C=C(C)C1=O | 530 | 580 | 630 | 830 | – | –
9 | CCCCCCCC1=CC(=O)C=C(OC)C1=O | 16 | 120 | 130 | 220 | 10 (≈ 42.3 µM) | 7.9 (≈ 33.4 µM)
10 | CCCCCCCCCCC1=CC(=O)C=C(OC)C1=O | 3 | 380 | 380 | 380 | 10 (≈ 35.9 µM) | –
